High-throughput results: PubChem, The Scripps Research Institute Molecular Screening Center
TDP2 inh = blocks human TDP2 phosphodiesterase activity | 370,000 tested, 0.34% active | O95551 | AID 720702 | recombinant TDP2, T5PNP hydrolysis, p-nitrophenol absorbance 415 nm | inhibition, % at 12.8 µM;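 active means inhibition above the mean of all tested compounds plus 3 SD, set per campaign, cut at about 25% in these data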
Target sequence (O95551 whole entry, looked up): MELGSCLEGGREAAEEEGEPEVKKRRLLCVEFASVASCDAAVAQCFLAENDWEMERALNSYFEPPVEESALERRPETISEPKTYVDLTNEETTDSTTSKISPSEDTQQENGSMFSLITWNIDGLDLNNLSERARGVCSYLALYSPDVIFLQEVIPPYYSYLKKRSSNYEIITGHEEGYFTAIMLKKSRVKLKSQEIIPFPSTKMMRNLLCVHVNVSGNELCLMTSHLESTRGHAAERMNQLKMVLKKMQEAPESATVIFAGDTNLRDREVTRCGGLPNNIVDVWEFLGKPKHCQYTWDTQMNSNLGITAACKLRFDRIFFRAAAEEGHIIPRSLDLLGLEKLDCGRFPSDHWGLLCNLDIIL
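Incubation: 2 h at 37 °C; Test system: recombinant human TDP2; Quantity: enzyme 120 nM; Read-out basis: percent inhibition; Medium: 50 mM Tris-HCl pH 7.5 with Mg2+, KCl, DTT, BSA; Repeats: single replicate; Compound: 12.8 µM single point, 1% DMSO; Signal: epi absorbance; Reagent: 5 mM T5PNP chromogenic substrate; Benchmarks: no-enzyme high, DMSO-plus-enzyme low.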
LEDGF integ inh = blocks HIV-1 LEDGF/p75-dependent DNA integration; inhibition, % at 3.7 µM; 370,000 tested, 0.64% active; TR-FRET IN-LEDGF/p75 DNA integration, Eu/Cy5; AID 743269;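 active means inhibition above the screen-wide mean plus 3 SD, cut at about 13% in these data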;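 further: signal is the Cy5 over europium emission ratio at 671 and 618 nm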
PRMT1 FP inh = blocks human protein arginine methyltransferase 1 | Q99873 | 370,000 tested, 1.3% active | recombinant PRMT1, activity-based probe fluorescence polarization | inhibition, % at 2.79 µM;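 active means inhibition above about 21% made by adding two undisclosed values, limit read from the data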
MBD2 DNA inh = inhibitors of human MBD2 binding to methylated oligonucleotide; inhibition, % at 4.4 µM; Q9UBB5; AID 686964; 370,000 tested, 0.31% active; TR-FRET; in the data active means inhibition above about 13%
UHRF1 MBD2 ctr = human UHRF1 methylated DNA binding inhibitors. UHRF1 binding to methylated oligo, TR-FRET. 370,000 tested, 0.75% active. inhibition, % at 4.4 µM; in the data active means inhibition above about 21%;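 further: UHRF1 SRA domain binding a hemimethylated CpG hairpin DNA probe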
SIAE inh = human SIAE inhibition, primary screen; SIAE FP-Rh probe binding, fluorescence polarization; Q9HAT2; 370,000 tested, 0.69% active; inhibition, % at 9.66 µM;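 active means inhibition above a cutoff: mean of compounds within the control limits plus 3 SD of those, cut at about 17% in these data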
Hits are given with their value; - = inactive. Only some compounds are listed: those with a hit (about 3.3% of all), similar ones and a draw of the others.

SMILES	TDP2 inh	LEDGF integ inh	PRMT1 FP inh	MBD2 DNA inh	UHRF1 MBD2 ctr	SIAE inh
COc1ccc([N+](=O)[O-])cc1NC(=O)C(C)N1CCCC1 (stereo not given)	-	-	-	-	49	-
O=C(NCc1n[nH]c(=S)n1-c1ccc(Cl)c(Cl)c1)c1ccc(S(=O)(=O)N2CCCCC2)cc1	-	-	23.3	-	-	-
C[C@H]1[C@@H](NC(=O)c2ccc(O)cc2)CC[C@@]23CCCN2C(=O)CCC[C@@H]13	-	-	-	-	-	-
O=C(Nc1cccc([N+](=O)[O-])c1)c1ccccc1	-	-	-	-	-	-
COc1ncc(-c2cc(C(C)=O)c3n(c2=O)CCC3)c(OC)n1	-	-	-	-	-	-
COc1ccccc1CCn1cnc(-c2cccc(Cl)c2)c1CC(C)C	-	-	-	-	-	-
COc1cc(/C=N/Nc2ccccn2)ccc1O	-	-	-	-	-	-
C=CCN1C(=O)[C@H](CC(=O)NCc2cccc(C(F)(F)F)c2)[C@@]2(C(=O)OCC)CCCC=C12	-	-	-	-	-	-
COC(=O)C1CN(Cc2cn(Cc3ccc(Cl)cc3)nn2)CCS(=O)(=O)N1Cc1ccc(OC)cc1 (stereo not given)	-	-	-	-	-	-
Cc1ccc2nc(CN(C)C(=O)[C@H](CCc3ccccc3)NC(=O)[C@H]3O[C@@H](n4cnc5c(N)ncnc54)[C@H](O)[C@@H]3O)[nH]c2c1	-	-	-	-	-	-
CCC(=O)Nc1ccc(NCc2cccs2)cc1	-	-	-	-	-	-
CCN(CC)C(=S)SC1=CCS(=O)(=O)C1	-	-	-	-	26	-
CCOC(=O)C1=C(C)NC(=O)NC1c1ccc(-c2ccc(Cl)cc2)o1 (stereo not given)	-	-	-	-	-	-
Cc1cc(N2CCCC2)nc2ccc(NC(=S)NCCCN3CCC(C)CC3)cc12	-	-	-	-	22	-
CCCCn1c(NC(=O)c2ccco2)c(S(=O)(=O)c2ccc(C)cc2)c2nc3ccccc3nc21	-	-	-	-	-	-
Cc1ccc(-c2nnc(SCc3ccc([N+](=O)[O-])cc3)n2-c2ccccc2)cc1	-	-	-	-	-	-
CC1(c2nnnn2Cc2ccccc2)CCC(=O)N1CCc1ccc(O)cc1 (stereo not given)	-	-	-	-	23.8	-
CCOC(=O)c1sc2ccc(S(=O)(=O)N3CC(C)CC(C)C3)cc2c1N (stereo not given)	-	-	21.3	-	-	-
COc1ccc(-c2nnc(SCC(=O)Nc3ccc4cn[nH]c4c3)n2Cc2ccco2)cc1	-	-	-	-	-	-
COc1ccc(Cc2nnc(NC(C)=O)s2)cc1	-	-	-	-	-	-
S=C(Nc1ccc(Cl)cc1)NN1CCOCC1	-	-	-	-	30.4	-
Nc1sccc1C(=O)c1ccc(Cl)cc1	-	-	-	-	29.6	-
N#C/C(=C(/O)CCl)c1nc2c(s1)CCc1ccccc1-2	-	-	32.6	-	-	-
COc1ccc(C(=O)Nc2ccc(S(=O)(=O)Nc3cc(C)nc(C)n3)cc2)c(OC)c1	-	-	21	-	-	-
COc1cc(NC(=O)CCc2nnc3ccc(N4CCCC4)nn23)cc(OC)c1OC	-	-	-	-	23	-
SMILES	TDP2 inh	LEDGF integ inh	PRMT1 FP inh	MBD2 DNA inh	UHRF1 MBD2 ctr	SIAE inh
COc1cccc(NC(=O)N2CC[C@@H]3[C@H]2c2cc(-c4cccc(C#N)c4)ccc2N(C)[C@@H]3CO)c1	-	-	-	-	-	-
CN(C)c1cccc(/C=C2\CC3(OC(=O)c4cccc(F)c4)CCCN2C3)c1 (stereo not given)	-	-	-	-	-	-
Cc1c(C(=O)N2CCCCC2)c(S(=O)(=O)N2c3ccccc3CC2C)c(C)n1C (stereo not given)	-	-	-	-	22.7	-
O=S(=O)(c1ccc2c(c1)OCCO2)N1CCN(S(=O)(=O)c2c(F)cc(F)cc2F)CC1	-	-	-	-	28.9	-
Cc1sc2nc(-c3cccnc3)[nH]c(=O)c2c1-c1ccccc1	-	-	23	-	-	-
N#CC1=C(N)SC(N)=C(C#N)C1c1ccnc2ccccc12	-	-	43	-	-	-
Cc1ccc(S(=O)(=O)/C(C#N)=C/c2c(N3CCC(C(N)=O)CC3)nc3c(C)cccn3c2=O)cc1	-	-	-	-	22	-
COc1cccc2c1-c1c(O)cccc1C2=O	-	-	-	-	-	-
Cc1cc(=O)[nH]c(SCC(=O)Nc2nc3ccccc3s2)n1	-	-	21	-	-	-
CCN1CCN(c2cc(C(C)C)nc3c(-c4ccccc4)c(C)nn23)CC1	-	-	-	-	-	18
Cc1ccc(S(=O)(=O)N2CCC(O)(c3cccnc3)CC2)cc1	-	-	-	-	-	-
Cc1oc2c(c(C)cc3oc(=O)c(CC(=O)NCC(=O)NCC(=O)NCC(C)O)c(C)c32)c1C (stereo not given)	-	-	-	-	65	-
CC(=O)C1(C(=O)NCc2ccccc2)CC(c2ccccn2)=NO1 (stereo not given)	-	-	-	-	-	-
CCOC(=O)[C@]12CCCC=C1N(Cc1ccc(OC)cc1)C(=O)[C@@H]2CC(=O)NCc1ccc(OC)c(OC)c1	-	-	-	-	-	-
Cn1cc(CCOCc2ccc(Br)cc2)c2ccccc21	-	-	-	-	-	-
O=C(Oc1c(CN2CCOCC2)cc(Cl)c2cccnc12)c1ccccc1F	-	-	-	-	22	-
COC(=O)C1CN(Cc2ccc(OC)cc2)CCS(=O)(=O)N1Cc1ccc(F)cc1 (stereo not given)	-	-	-	-	-	-
Cc1cc(NC(=O)CCC(=O)N(C(C(=O)NC(C)(C)C)c2ccccc2Cl)C(C)(C)C)no1 (stereo not given)	-	-	-	-	25.2	-
O=C(N/N=C/c1ccc(-c2ccccc2C(=O)O)o1)c1cccs1	-	-	-	-	23.4	-
O=C(O)c1ccc2c(c1)C(=O)/C(=C/c1ccccc1)C2=O	-	-	25	-	-	-
CN(C)c1ccc(NC(=S)OC2CCC23CCC(c2ccccc2)CC3)cc1 (stereo not given)	-	-	-	-	-	-
COc1ccc(-c2noc(C3CCCN(C(=O)Nc4ccc(Cl)cc4)C3)n2)cc1 (stereo not given)	-	-	-	-	-	-
CCNc1nc(NCC)nc(N/N=C/c2ccc(OC)cc2)n1	-	-	-	-	53.3	-
O[C@@H](Cc1ccccc1)[C@@H](/C=C/c1ccccc1)NCCc1ccccc1	-	-	-	-	-	-
O=C(N[C@H]1CC[C@H](CCNS(=O)(=O)c2ccc(Cl)cc2)O[C@@H]1CO)c1cccc(F)c1	-	-	-	-	23.0	-
CCOC(=O)C(Cc1ccc(OC)c([N+](=O)[O-])c1)NC(=O)CCC(=O)Nc1ccc(OC)cc1 (stereo not given)	-	-	-	-	27.6	-
COc1ccc(N2CC(C(=O)Nc3ncccc3C)CC2=O)cc1 (stereo not given)	-	-	-	-	27.2	-
